# Test results reported in ChEMBL document CHEMBL4382237, “Design, Synthesis, and Biological Evaluation of 2-Nitroimidazopyrazin-one/-es with Antitubercular and Antiparasitic Activity” (J Med Chem, 2018).
# Calls of active or inactive are those of the source. The rule behind the calls is not given here.
# Legend:
# [1] = tested on: Trypanosoma brucei brucei; test: Antiparasitic activity against bloodstream form of Trypanosoma brucei brucei strain 427 after 48 hrs by resazurin dye-based assay; format: functional, organism-based; details: for IC50: strain 427, 48 h
# [2] = tested on: Entamoeba histolytica; test: Antiparasitic activity against Entamoeba histolytica HM-1:IMSS trophozoites after 24 to 48 hrs by CellTiter-Glo luminescent cell viability assay; format: functional, organism-based
# Procedure, shortened: (§1)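 Axenic trophozoites were kept in TYI-S-33 with penicillin (100 U/mL) and streptomycin (100 µg/mL) and harvested in log phase. 5000 parasites per well were exposed to a final 8-point two-fold series of 0.39–50 µM, from 10 mM DMSO stocks. Plates were incubated 24–48 h at 37 °C under anaerobic conditions. ATP luminescence viability was read in triplicate. Percent inhibition is given at the highest concentration tested.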
# [3] = tested on: Giardia intestinalis; test: Antiparasitic activity against Giardia lamblia WB trophozoites after 24 to 48 hrs by CellTiter-Glo luminescent cell viability assay; details: Giardia duodenalis
# [4] = tested on: HepG2; test: Cytotoxicity against human HepG2 cells after 24 hrs by resazurin dye-based fluorescence assay; format: cell-based; details: hepg2, 24 h
# Procedure, shortened: (§2)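 HEK293 (3000/well) and HepG2 (5000/well) were grown 24 h in DMEM with 10% FBS at 37 °C, 5% CO2. Cells were then exposed 24 h to a dilution series up to 100 µM (0.5% DMSO). 5 µM resazurin was added for 2 h, read at ex 560/em 590. 1% Triton X-100 served as lysis control. CC50 was derived from the curves.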
# [5] = tested on: HEK293; test: Cytotoxicity against HEK293 cells after 24 hrs by resazurin dye-based fluorescence assay; format: cell-based; details: human, hek293, 24 h; procedure, shortened: as §2
# [6] = tested on: Mycobacterium tuberculosis; test: Antibacterial activity against Mycobacterium tuberculosis H37Rv after 5 days under normoxic condition by resazurin dye-based fluorescence assay; format: functional, organism-based
# Procedure, shortened: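 H37Rv grown in 7H9/ADC/glycerol/Tyloxapol to mid-exponential phase, diluted to OD600 0.001 (~2 x 10^4 CFU/mL) in 7H9S with serially diluted compound. Incubated 5 days at 37 °C, then resazurin and Tween-80 added. Fluorescence (ex 530/em 590 nm) read after 24 h, normalised to no-drug and no-bacteria wells.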
# [7] = tested on: Cryptococcus neoformans; test: Antifungal activity against Cryptococcus neoformans H99 ATCC […] broth microdilution assay; format: functional; details: var. grubii H99 ATCC 208821
# Procedure, shortened: (§3)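 Broth microdilution run essentially per an earlier report. MIC taken as the lowest concentration with no visible growth. Replicates typically agreed within one 2-fold dilution. The median MIC is reported, with a range where the median fell between two tested concentrations.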
# [8] = physchem; details: water
# [9] = tested on: Giardia intestinalis; test: Antiparasitic activity against Giardia lamblia WB trophozoites after 24 to 48 hrs by CellTiter-Glo luminescent cell viability assay; details: Giardia duodenalis
# [10] = tested on: Pseudomonas aeruginosa; test: Antibacterial activity against Pseudomonas aeruginosa ATCC 27853 by broth microdilution assay; format: functional; procedure, shortened: as §3
# [11] = tested on: Escherichia coli; test: Antibacterial activity against Escherichia coli ATCC 25922 by broth microdilution assay; format: functional; procedure, shortened: as §3
# [12] = physchem; details: PBS, pH 7.4
# [13] = tested on: Acinetobacter baumannii; test: Antibacterial activity against Acinetobacter baumannii ATCC 19606 by broth microdilution assay; format: functional; details: ATCC 19606 = CIP 70.34 = JCM 6841; procedure, shortened: as §3
# [14] = tested on: Candida albicans; test: Antifungal activity against Candida albicans ATCC 90028 by broth microdilution assay; format: functional; procedure, shortened: as §3
# [15] = tested on: Klebsiella pneumoniae; test: Antibacterial activity against Klebsiella pneumoniae 700603 by broth microdilution assay; format: functional; procedure, shortened: as §3
# [16] = tested on: Mycobacterium tuberculosis; test: Antibacterial activity against non-replicating Mycobacterium tuberculosis H37Rv assessed as inhibition of bacterial growth at 0.06 to 16 ug/ml after 5 days under hypoxic condition by resazurin dye-based fluorescence assay relative to control; format: functional; details: at 0.06 to 16 µg/mL
# [17] = tested on: Staphylococcus aureus; test: Antibacterial activity against methicillin-resistant Staphylococcus aureus ATCC […] by broth microdilution assay; format: functional
# [18] = Apparent permeability across basolateral to apical side in human Caco2 cells assessed as mean drug recovery at 2 uM after 2 hrs by lucifer yellow dye-based LC-MS/MS analysis; details: Caco-2
# [19] = Apparent permeability across apical to basolateral side in human Caco2 cells at 2 uM after 2 hrs by lucifer yellow dye-based LC-MS/MS analysis; details: caco-2, 2 h
# [20] = Apparent permeability across basolateral to apical side in human Caco2 cells at 2 uM after 2 hrs by lucifer yellow dye-based LC-MS/MS analysis; details: caco-2, 2 h
# [21] = Apparent permeability across apical to basolateral side in human Caco2 cells assessed as mean drug recovery at 2 uM after 2 hrs by lucifer yellow dye-based LC-MS/MS analysis; details: caco-2, 2 h
# [22] = Metabolic stability in CD-1 mouse plasma assessed as parent compound remaining at 3 uM after 2 hrs by LC-MS/MS analysis
# [23] = Metabolic stability in human liver microsomes assessed as parent compound remaining at 3 uM after 2 hrs by LC-MS/MS analysis
# [24] = tested on: Clostridioides difficile; test: Antibacterial activity against Clostridium difficile 630 ATCC BAA-1382 by broth microdilution assay; format: functional; procedure, shortened: as §3
# [25] = Metabolic stability in human plasma assessed as parent compound remaining at 3 uM after 2 hrs by LC-MS/MS analysis
# [26] = Metabolic stability in CD-1 mouse liver microsomes assessed as parent compound remaining at 3 uM after 2 hrs by LC-MS/MS analysis
# [27] = buffer, 24 h, 200 µM
# [28] = buffer, pH 7.4, 24 h, 200 µM
# [29] = tested on: Mycobacterium tuberculosis; test: Antibacterial activity against non-replicating Mycobacterium tuberculosis H37Rv after 5 days under hypoxic condition by resazurin dye-based fluorescence assay; format: functional; details: 120 h
# Procedure, shortened: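 Same H37Rv inoculum (OD600 0.001, ~2 x 10^4 CFU/mL) in 7H9S with serially diluted compound. Plates held 5 days at 0.1% oxygen, then resazurin plus Tween-80 added.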
# [30] = tested on: Entamoeba histolytica; test: Antiparasitic activity against Entamoeba histolytica HM-1:IMSS trophozoites assessed as inhibition of parasitic growth at 50 uM after 24 to 48 hrs by CellTiter-Glo luminescent cell viability assay relative to control; format: functional; details: read-out: GI; procedure, shortened: as §1
# [31] = Protein binding in human plasma at 5 uM after 30 mins by LC-MS/MS analysis based ultrafiltration method; details: 0.5 h
# [32] = tested on: Mycobacterium tuberculosis; test: Antibacterial activity against non-replicating Mycobacterium tuberculosis H37Rv assessed as inhibition of bacterial growth at 0.125 to 8 ug/ml after 5 days under hypoxic condition by resazurin dye-based fluorescence assay relative to control; format: functional
smiles,measurement,setting,value
O=c1c2nccn2ccn1Cc1ccccc1,Activity,[1],inactive
same,Activity,[2],inactive
same,Activity,[3],inactive
O=c1c2nc([N+](=O)[O-])cn2ccn1Cc1cccc(C(F)(F)F)c1,IC50,[1]; read-out: IC50,5.3 µM
same,IC50,[1]; read-out: pIC50 (converted),5.01 µM
same,CC50,[4],> 100 µM
same,CC50,[5],> 100 µM
same,MIC,[6],0.06 µg/mL
same,MIC,[7],> 32 µg/mL
same,"solubility kinetic at 24 h, 200 µM",[8],< 5 µM
same,IC50,[9],7.1 µM
same,IC50,[9]; read-out: pIC50 (converted),7.94 µM
same,MIC,[10],> 32 µg/mL
same,MIC,[11],> 32 µg/mL
same,"solubility kinetic at 24 h, 200 µM",[12],< 5 µM
same,MIC,[13],> 32 µg/mL
same,MIC,[14],> 32 µg/mL
same,MIC,[15],> 32 µg/mL
same,growth inhibition (GI),[16],70 - 90%
same,MIC,[17],> 32 µg/mL
O=[N+]([O-])c1cn2c(n1)OC[C@@H](OCc1ccc(OC(F)(F)F)cc1)C2 [PRETOMANID],"recovery at 2 h, 2 µM",[18],101%
same,Papp,[19],29 ×10⁻⁶ cm/s
same,Papp,[20],22 ×10⁻⁶ cm/s
same,Drug recovery,[21],81%
O=c1c2nc([N+](=O)[O-])cn2ccn1Cc1cccc(OC(F)(F)F)c1,"recovery at 2 h, 2 µM",[18],99%
same,Papp,[19],24 ×10⁻⁶ cm/s
same,Stability,[22],97%
same,Stability,[23],> 99%
same,Papp,[20],24 ×10⁻⁶ cm/s
same,Drug recovery,[21],88%
same,MIC,[24],> 64 µg/mL
same,Stability,[25],> 99%
same,Stability,[26],> 99%
CC(=O)OCCn1c(C)cn2cc([N+](=O)[O-])nc2c1=O,log(Kinetic_solubility),[27],> -4
same,IC50,[1]; read-out: IC50,0.65 µM
same,IC50,[1]; read-out: pIC50 (converted),0.631 µM
same,log(Kinetic_solubility),[28],> -4
same,MIC,[29],> 32 µg/mL
same,MIC,[6],>32 µg/mL
same,"solubility kinetic at 24 h, 200 µM",[8],100 to 200 µM
same,IC50,[9],50 µM
same,IC50,[9]; read-out: pIC50 (converted),50.1 µM
same,"solubility kinetic at 24 h, 200 µM",[12],100 to 200 µM
same,inhibition of growth at 50 µM,[30],41%
O=c1c2nc([N+](=O)[O-])cn2ccn1Cc1ccc(OC(F)(F)F)cc1,"recovery at 2 h, 2 µM",[18],97%
same,Papp,[19],25 ×10⁻⁶ cm/s
same,Stability,[22],> 99%
same,Stability,[23],> 99%
same,Papp,[20],22 ×10⁻⁶ cm/s
same,Drug recovery,[21],83%
same,MIC,[24],> 64 µg/mL
same,Stability,[25],> 99%
same,Stability,[26],> 99%
same,PPB,[31],98%
O=c1c2nc([N+](=O)[O-])cn2ccn1Cc1ccc(F)cc1,IC50,[1]; read-out: IC50,2.9 µM
same,IC50,[1]; read-out: pIC50 (converted),3.16 µM
same,CC50,[4],> 100 µM
same,CC50,[5],> 100 µM
same,MIC,[29],2 µg/mL
same,MIC,[6],1 µg/mL
same,Stability,[22],> 99%
same,MIC,[7],> 32 µg/mL
same,Stability,[23],99%
same,IC50,[9],6.4 µM
same,IC50,[9]; read-out: pIC50 (converted),6.31 µM
same,MIC,[10],> 32 µg/mL
same,MIC,[24],> 64 µg/mL
same,Stability,[25],98%
same,MIC,[11],> 32 µg/mL
same,IC50,[2]; read-out: IC50,> 50 µM
same,MIC,[13],> 32 µg/mL
same,MIC,[14],> 32 µg/mL
same,Stability,[26],> 99%
same,MIC,[15],> 32 µg/mL
same,MIC,[17],> 32 µg/mL
same,PPB,[31],82%
CC(=O)OCCOc1nc(C)cn2cc([N+](=O)[O-])nc12,IC50,[1]; read-out: IC50,> 40 µM
same,IC50,[1]; read-out: pIC50 (converted),> 39.8 µM
same,MIC,[29],> 32 µg/mL
same,IC50,[9],21 µM
same,IC50,[9]; read-out: pIC50 (converted),20 µM
same,inhibition of growth at 50 µM,[30],42%
Cc1ccc(Cn2c(C)c(C)n3cc([N+](=O)[O-])nc3c2=O)cc1,log(Kinetic_solubility),[27],< -5
same,IC50,[1]; read-out: IC50,0.25 µM
same,IC50,[1]; read-out: pIC50 (converted),0.251 µM
same,log(Kinetic_solubility),[28],< -5
same,MIC,[29],4 µg/mL
same,MIC,[6],2 µg/mL
same,IC50,[9],5.2 µM
same,IC50,[9]; read-out: pIC50 (converted),5.01 µM
same,"solubility kinetic at 24 h, 200 µM",[12],< 10 µM
same,IC50,[2]; read-out: IC50,33 µM
same,IC50,[2]; read-out: pIC50 (converted),31.6 µM
Cc1cccc(Cn2ccn3cc([N+](=O)[O-])nc3c2=O)c1,IC50,[1]; read-out: IC50,5.4 µM
same,IC50,[1]; read-out: pIC50 (converted),5.01 µM
same,CC50,[4],> 100 µM
same,CC50,[5],> 100 µM
same,MIC,[6],0.06 µg/mL
same,growth inhibition (GI),[32],70 - 90%
same,MIC,[7],> 32 µg/mL
same,IC50,[9],9 µM
same,IC50,[9]; read-out: pIC50 (converted),10 µM
same,MIC,[10],> 32 µg/mL
same,MIC,[11],> 32 µg/mL
same,MIC,[13],> 32 µg/mL
same,MIC,[14],> 32 µg/mL
same,MIC,[15],> 32 µg/mL
same,MIC,[17],> 32 µg/mL
O=c1c2nccn2ccn1Cc1ccc(F)cc1,Activity,[1],inactive
same,Activity,[2],inactive
same,Activity,[3],inactive
C[C@H]1O[C@@H](O[C@H]2[C@@H](O)C[C@H](O[C@H]3[C@@H](O)C[C@H](O[C@H]4CC[C@@]5(C)[C@H](CC[C@@H]6[C@@H]5C[C@@H](O)[C@]5(C)[C@@H](C7=CC(=O)OC7)CC[C@]65O)C4)O[C@@H]3C)O[C@@H]2C)C[C@H](O)[C@@H]1O [DIGOXIN],"recovery at 2 h, 2 µM",[18],88%
same,Drug recovery,[21],< 72%
CC(=O)OCCn1c(-c2ccccc2)cn2cc([N+](=O)[O-])nc2c1=O,log(Kinetic_solubility),[27],> -4
same,IC50,[1]; read-out: IC50,0.86 µM
same,IC50,[1]; read-out: pIC50 (converted),0.794 µM
same,log(Kinetic_solubility),[28],> -4
same,MIC,[29],> 32 µg/mL
same,"solubility kinetic at 24 h, 200 µM",[8],> 100 µM
same,IC50,[9],11 µM
same,IC50,[9]; read-out: pIC50 (converted),10 µM
same,"solubility kinetic at 24 h, 200 µM",[12],> 100 µM
same,IC50,[2]; read-out: IC50,34 µM
same,IC50,[2]; read-out: pIC50 (converted),31.6 µM
